# Measurements as given in ChEMBL document CHEMBL1144782, “Isoindolo[2,1-a]quinoxaline derivatives, novel potent antitumor agents with dual inhibition of tubulin polymerization and topoisomerase I” (2008).
# Columns and labels:
# Assay type in all cases: functional
# NCI-H23 = assay: Antitumor activity against human NCI-H23 cells
# Outline: (§1)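 Run by the NCI in its in vitro disease-oriented screen of about 60 human tumour cell lines. For each line it reports pGI50 (50% net growth inhibition), pTGI (total growth inhibition) and pLC50 (50% net cell death), each as –log molar concentration. Where an effect was not reached within the tested range, the highest tested concentration was used.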
# SK-MEL-2 = assay: Antitumor activity against human SKMEL2 cells; outline: as §1
# MCF7 [1] = assay: Growth inhibition of human MCF7 cells after 72 hrs by MTT assay; details: MCF7, 72 h
# Outline: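 Growth inhibition by MTT after 72 h incubation. Resistant sublines: LoVoDoxo and MCF-7 MDR were kept in 0.1 µg/mL doxorubicin; CEMVbl-100 was selected against vinblastine. GI50 given as mean ± SEM of three independent experiments. Resistance index is resistant-line GI50 over parental GI50.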
# NCI-H460 [2] = assay: Antitumor activity against human NCI-H460 cells; outline: as §1
# MDA-MB-435 = assay: Antitumor activity against human MDA-MB-435 cells; outline: as §1
# PC-3 = assay: Antitumor activity against human PC3 cells; outline: as §1
# NCI-H460 [3] = assay: Cell viability against human NCI-H460 cells at 10 uM
# SF-268 = assay: Cell viability against human SF268 cells at 10 uM
# A549 = assay: Antitumor activity against human A549 cells; outline: as §1
# CCRF-CEM [4] = assay: Resistance index, Ratio of GI50 for human vinblastine-resistant CEM cells to GI50 for human CEM cells
# COLO 205 = assay: Antitumor activity against human COLO205 cells; outline: as §1
# OVCAR-3 = assay: Antitumor activity against human OVCAR-3 cells; outline: as §1
# CCRF-CEM [5] = assay: Antitumor activity against human CCRF-CEM cells; outline: as §1
# OVCAR-8 = assay: Antitumor activity against human OVCAR8 cells; outline: as §1
# HOP-92 = assay: Antitumor activity against human HOP92 cells; outline: as §1
# CAKI-1 = assay: Antitumor activity against human CAKI1 cells; outline: as §1
# A498 = assay: Antitumor activity against human A498 cells; outline: as §1
# MCF7 [6] = assay: Cell viability against human MCF7 cells at 10 uM
# Malme-3M = assay: Antitumor activity against human MALME3M cells; outline: as §1
# SK-MEL-28 = assay: Antitumor activity against human SKMEL28 cells; outline: as §1
# HT-29 = assay: Antitumor activity against human HT29 cells; outline: as §1
# [7] = read-out: Log LC50 (the source's name) (converted)
structure (smiles),measurement,setting,value
COc1ccc2c(c1)[nH]c(=O)c1c3ccccc3cn21,GI50,NCI-H23,42.7 nM
same,LC50 (50% net cell kill),NCI-H23,> 100000 nM
same,TGI,NCI-H23; read-out: pTGI (converted),3390 nM
same,GI50,SK-MEL-2,158 nM
same,LC50,SK-MEL-2,7760 nM
same,TGI,SK-MEL-2; read-out: pTGI (converted),2510 nM
same,GI50,MCF7 [1],170 nM
same,GI50,NCI-H460 [2],34.7 nM
same,CC50,NCI-H460 [2]; [7],5130 nM
same,TGI,NCI-H460 [2]; read-out: pTGI (converted),1120 nM
same,GI50,MDA-MB-435,4.07 nM
same,LC50 (50% net cell death),MDA-MB-435,> 100000 nM
same,TGI,MDA-MB-435; read-out: pTGI (converted),20.9 nM
same,GI50,PC-3,37.1 nM
same,LC50 (50% net cell death),PC-3,> 100000 nM
same,TGI,PC-3; read-out: pTGI (converted),2570 nM
same,Activity,NCI-H460 [3],0%
same,Activity,SF-268,1%
same,GI50,A549,67.6 nM
same,CC50,A549; [7],6030 nM
same,TGI,A549; read-out: pTGI (converted),1660 nM
same,RatioGI50,CCRF-CEM [4],1
same,GI50,COLO 205,40.7 nM
same,LC50,COLO 205,5750 nM
same,TGI,COLO 205; read-out: pTGI (converted),1150 nM
same,GI50,OVCAR-3,22.4 nM
same,LC50 (50% net cell death),OVCAR-3,2880 nM
same,TGI,OVCAR-3; read-out: pTGI (converted),64.6 nM
same,GI50,CCRF-CEM [5],30.2 nM
same,LC50,CCRF-CEM [5],> 100000 nM
same,TGI,CCRF-CEM [5]; read-out: pTGI (converted),1450 nM
same,GI50,OVCAR-8,57.5 nM
same,LC50 (50% net cell death),OVCAR-8,> 100000 nM
same,TGI,OVCAR-8; read-out: pTGI (converted),2340 nM
same,GI50,HOP-92,1000 nM
same,LC50,HOP-92,39800 nM
same,TGI,HOP-92; read-out: pTGI (converted),15800 nM
same,GI50,CAKI-1,35.5 nM
same,LC50,CAKI-1,5130 nM
same,TGI,CAKI-1; read-out: pTGI (converted),2000 nM
same,GI50,A498,22.4 nM
same,CC50,A498; [7],> 100000 nM
same,TGI,A498; read-out: pTGI (converted),1350 nM
same,Activity,MCF7 [6],0%
same,GI50,Malme-3M,10 nM
same,CC50,Malme-3M; [7],8510 nM
same,TGI,Malme-3M; read-out: pTGI (converted),3390 nM
same,GI50,SK-MEL-28,52.5 nM
same,CC50,SK-MEL-28; [7],6610 nM
same,TGI,SK-MEL-28; read-out: pTGI (converted),2510 nM
same,GI50,HT-29,33.9 nM
same,LC50,HT-29,> 100000 nM
same,TGI,HT-29; read-out: pTGI (converted),1480 nM
